Structures are written as SMILES.

This data set can be described thus: Toxicity liver stage against HepG2, at 10uM. It is filed as cell-based. Also noted: test concentration 10 uM, cell line HepG2-A16-CD81EGFP. As to conditions: human, HepG2-A16-CD81EGFP cells; read-out: INHIBITION
In a few lines: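 Uninfected HepG2-A16-CD81EGFP cells, 3 × 10^3 per well, 1536-well, plated on prespotted compound at 10 μM final, parasite-free screening media added to match infected plates; puromycin 10 μM positive, DMSO 0.5% negative; run in parallel with 48 h PbLuc assay at 37 °C, 5% CO2; viability by CellTiter-Glo luminescence, normalized to controls.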
In the case of `CC(=O)c1cccc(NC(=O)CN2CCCCC2C2OCCO2)c1` (stereo not given), the cytotoxicity at 10 µM was -10.5%. Under `Clc1cccc(C[C@@H]2NCCC[C@@H]2Nc2cccc(Cl)c2)c1` stands 86%.

Take `Cc1nc(C)n(CC2CCCN(CCCOc3ccccc3)C2)n1` (stereo not given): the cytotoxicity at 10 µM stood at 3.15%. For the compound `OCCCN1CCc2onc(C(c3ccccc3)c3ccccc3)c2C1`, the cytotoxicity at 10 µM was -5.51%. Under `Cc1ccc(-c2nnc(CNCCn3cccn3)o2)cc1` stands -26.1%. Under `O=C(NC[C@]12COC[C@H]1CN(CC1CCOCC1)C2)c1ccco1` stands -72.1%; under `COc1ccc(-n2cnnc2SCC(=O)N(C)C(C)C)cn1`, 16.7%; under `Cn1cnc2c1CCN(Cc1csc(C3CCCC3)n1)C2`, -12.3%. Under `CCc1ccc(CN2CCN(Cc3ncc[nH]3)[C@H]3CS(=O)(=O)C[C@H]32)nc1` stands -0.235%; under `CCOc1ccc(C(=O)Nc2c(C)nc3ccccn3c2=O)cc1`, 11.9%. `c1ccc(C2CN(c3ncnc4[nH]cnc34)CCO2)cc1` (stereo not given): the cytotoxicity at 10 µM came to 9.42%. Under `c1csc(N2CCCN(c3nccn4cnnc34)CC2)n1` stands -5.05%; under `Cn1cncc1-c1nnc([C@H]2CCN(C3CCOCC3)C2)o1`, -3.46%. In the case of `COc1cc(F)ccc1-c1ncccc1NC(=O)C(C)C`, the cytotoxicity at 10 µM stood at 1.23%. As for `Fc1cccc(N2CCOC3(CCCN(c4nncs4)C3)C2)c1` (stereo not given), the cytotoxicity at 10 µM was 4%. In the case of `CN1CCC(NC(=O)Nc2cnn(-c3ccccc3Cl)c2)C1=O` (stereo not given) it was -4.17%. Under `O=C(c1ccc(-n2cccn2)nc1)N1CCCC(c2cnccn2)C1` (stereo not given) stands 4.32%; under `COCC(=O)NCCc1ccc(Cl)s1`, 13.4%; under `CN(C)c1ncc(-c2ccc(F)cc2)c(C2CNCCO2)n1` (stereo not given), -5.68%. Under `Cc1noc(C)c1CNC(=O)NCCOc1ccc(F)cc1F` stands 0.409%; under `Cc1cccc(C(=O)N2C[C@@H]3OCCN(c4ncccn4)[C@@H]3C2)n1`, 0.523%; under `CNC(=O)c1cn2cc(-c3cccc(Cl)c3)n(CC=C(C)C)c(=O)c2n1`, -52.8%. Turning to `CCOC(=O)[C@H]1[C@@H](O)C(=O)N(C)C12CCN(C(=O)CC(C)(C)C)CC2`, the cytotoxicity at 10 µM was -4.1%. `Cc1cc(C)n(CC2CCCCN2Cc2cscn2)n1` (stereo not given): the cytotoxicity at 10 µM is 1.78%. In the case of `CCc1nc(C)c([C@H]2CN(C)C[C@@H]2C(=O)NCCc2cnccn2)[nH]1` it was -9.52%; in that of `CC1CCCCN1C1CN(C(=O)c2sccc2S(N)(=O)=O)C1` (stereo not given), -1.45%. In the case of `CN(C)C(=O)COC[C@@H]1CC[C@H]2[C@H](CCN2c2ccccn2)O1` it was 10%; in that of `Cc1c(CN2CCCCC2)c(O)n(CCO)c(=O)c1C#N`, -1.64%; in that of `N#CCCn1cnc2c(Br)cc(Br)cc2c1=O`, -5.35%. Under `COc1ccc(CN2Cc3cn(C)nc3C(COCC3CC3)C2)cc1` (stereo not given) stands -78.5%; under `COc1ccccc1-c1ncc(CN2C[C@@H](N(C)C)[C@H](C(C)C)C2)s1`, -12.3%; under `Clc1ccccc1-c1nnc(CN2CCCC2Cn2cncn2)o1` (stereo not given), -9.03%. Consider `Cc1ccnc(NCc2cccc(OCCN3CCOCC3)c2)n1`, for which the cytotoxicity at 10 µM is 2.5%. Under `Cc1ccccc1-c1noc(C2CC(C(C)C)=NO2)n1` (stereo not given) stands -14.6%; under `CCCC(NC(=O)c1ccccn1)c1nnc2ccccn12` (stereo not given), -6.54%; under `CC(Cn1cncn1)NCCN1CCc2ccccc21` (stereo not given), -3.21%. Under `CCN1C[C@H]2C3(CCN(C(=O)NC(C)C)CC3)CC[C@@]2(C(=O)NC)C1` stands -106%. Under `CCNC(=O)NC(=O)CNC1(c2noc(C)n2)CCCCC1` stands -1.3%.

Consider `CCN(CC1CN(Cc2ncc(C)o2)CCO1)c1cccnn1` (stereo not given), for which the cytotoxicity at 10 µM was -0.343%. In the case of `Cc1cc(C(=O)NC(C)Cc2ccccc2Cl)n(C)n1` (stereo not given) it was 2.8%; in that of `Cc1cccc(NC(=O)N2Cc3c(CN(C)C)nn(C)c3C2)c1`, 7.77%; in that of `COc1cccc(CN2C[C@@H]3COC[C@]3(CNC(=O)C3CC3)C2)c1`, -99%. For the compound `Cc1cccc(CN2CCCC3(CCN(C4CCSCC4)C3)C2=O)c1` (stereo not given), the cytotoxicity at 10 µM was 2.55%. In the case of `CCOC(=O)[C@]12CCCN(Cc3cccs3)C[C@H]1CN(CCOC)C2` it was 5.13%; in that of `O=C(NCCCN1CCOCC1)c1ccnc(OCc2ccccc2)c1`, -21.4%; in that of `CCN1CCCC1CN(CCN(C)C)S(=O)(=O)c1cccc(C#N)c1` (stereo not given), -12.1%. Under `Cc1cnc(CN(C)Cc2cccc(OC(F)(F)F)c2)cn1` stands 2.4%; under `COc1ccc(CNC(=O)NC2CCN(CC3CCCC3)CC2)cn1`, -8.01%; under `CC(C)N1CCN(S(=O)(=O)c2ncn(C)c2Cl)CC1`, 13.9%. Under `NC(=O)CSCC(=O)N1CCc2cc(Cl)cc(Cl)c2C1` stands 27.9%.

On to `Cc1nonc1C(=O)N1CCc2c(ncn2CCc2ccccc2)C1`, for which the cytotoxicity at 10 µM was -0.207%. In the case of `CC(COc1ccccc1)NCc1nncn1C1CCCCC1` (stereo not given) it was -4.23%; in that of `CS(=O)(=O)N1CCN(Cc2csc(-c3ncccn3)n2)CC1`, -4.71%; in that of `COCCOc1ccccc1C(=O)N1CCCCC1c1nccs1` (stereo not given), 0.642%. Under `O=C1[C@@H]2CCN(CC3CC3)C[C@@H]2OCCN1c1cccnc1` stands 8.1%; under `COc1ccccc1CN1C(=O)O[C@@H]2CN(C(C)C)C[C@@H]21`, 3.99%; under `CC(C)OCCCNC(=O)NC(C)c1ccc(-n2cncn2)cc1` (stereo not given), -5.32%. Under `N#Cc1ccc(OCCN2CCc3cncnc3C2)cc1` stands -9.96%. Regarding `Cc1cc(NC2CCN(CC3CCCO3)CC2)n2nc(C)c(C)c2n1` (stereo not given), the cytotoxicity at 10 µM amounted to 8.96%.

Consider `O=C(C1CCC1)N1C[C@@H](c2ccsc2)[C@@H]2CN(C3CCCC3)CC[C@@H]21`, for which the cytotoxicity at 10 µM is -1.51%. Consider `CCC[C@@H]1CN(Cc2ccc(C(F)(F)F)nc2)C[C@H]1C(=O)O`, for which the cytotoxicity at 10 µM was found to be 0.425%.

Regarding `O=C(NCCC1=CCCCC1)C1CCN(c2ccc3nncn3n2)CC1`, the cytotoxicity at 10 µM is -2.96%. Take `Cn1cnnc1SCC(=O)NC1CC(=O)N(CCc2cccc(Cl)c2)C1` (stereo not given): the cytotoxicity at 10 µM is 2.3%. As for `CCOc1cc(F)ccc1NC(=O)N(C)Cc1cnn(C)c1`, the cytotoxicity at 10 µM was -17%.

Take `O=C(CN1CCCS1(=O)=O)NCCOc1ccc2c(c1)CCC2`: the cytotoxicity at 10 µM was -2.5%.

With `Cc1nc(Nc2cnccn2)cc(C2CCCN(C(C)C)C2)n1` (stereo not given), the cytotoxicity at 10 µM was -9.03%.

With `CCCNC(=O)NC(=O)CN1C=Nc2ccccc2S1(=O)=O`, the cytotoxicity at 10 µM was -3.12%. In the case of `c1csc(CN2CC[C@H]3O[C@@H](COCC4CC4)CC[C@H]32)c1` it was -74.8%. Under `O=C(c1cc(-n2cnnn2)ccc1Cl)N1CCN(c2ccccc2)CC1` stands 11.3%; under `CC(NC1CCN(CC(=O)N(C)C)CC1)c1cnn(C(C)C)c1` (stereo not given), -0.54%.

For `Cn1cccc1C(=O)N[C@@H]1CN(Cc2ccsc2)[C@@H]2COC[C@@H]21`, the cytotoxicity at 10 µM came out at 9.9%. Consider `CC(=O)N1CCC(N2CCOC[C@H]2c2nc(-c3cccnc3)c[nH]2)CC1`, for which the cytotoxicity at 10 µM stood at 1.35%. In the case of `COc1ccc(NC(=O)NCC(O)c2ccc(F)cc2F)c(OC)c1` (stereo not given) it was 2.79%.

As to `CCn1cc(N)c(-c2nnc3n2CCC3)n1`, the cytotoxicity at 10 µM was -12.1%. Under `CCC1=N[C@@]2(CC[C@@H]3CN(C(=O)NCC(C)C)C[C@@H]32)C(=O)N1CC(C)C` stands -3.64%. Under `Cc1cnc2c(c1NCc1ccccn1)c(=O)n(C)c(=O)n2C` stands -4.32%; under `Cn1ccnc1C1CCN(CCN2CCOCC2)CC1`, 4.69%. Consider `COCC1CN(Cc2ccccn2)Cc2cn(C)nc21` (stereo not given), for which the cytotoxicity at 10 µM is -78.6%. Under `Cc1cnn(C2CN(CCOc3cccc(C#N)c3)C2)c1` stands 5.62%. Under `COCCN1CCCCC12CC(=O)N(c1cccc(C#N)c1)C2` (stereo not given) stands -102%. Turning to `CS(=O)(=O)N1CC2(CCN(C(=O)c3ccncc3)CC2)c2ccccc21`, the cytotoxicity at 10 µM was found to be 2.23%. Under `Cc1ccc2c(c1)OCCCC2NCc1nnc2n1CCCCC2` (stereo not given) stands -7.89%. Under `CC1CCc2nc(O)c(C(=O)NCc3ccccc3F)cc2C1` (stereo not given) stands 4.47%. In the case of `Cc1ccc(CN(CCN(C)C)Cc2ncc[nH]2)s1` it was -10.5%. On to `c1csc(CN2C[C@@H]3OCCN(CC4CCCO4)[C@@H]3C2)c1` (stereo not given in full), for which the cytotoxicity at 10 µM was -6.31%. In the case of `N#CCc1ccc(NC(=O)N[C@H](CO)Cc2ccc(O)cc2)cc1` it was -1.8%; in that of `Cc1ccc(CC(=O)N2CCC(Nc3cccnn3)CC2)s1`, -7.01%. In the case of `COCC1CN(S(=O)(=O)N(C)C)Cc2ncn(CC3CC3)c21` (stereo not given) it was 8.77%; in that of `CC(NC(=O)c1cc(N2CCNC2=O)ccc1F)c1ccc(F)cc1` (stereo not given), 5.89%; in that of `O=C(NCCc1cccc(O)c1)NC1CCN(c2ccccc2)C1=O` (stereo not given), 5.68%. Under `CCOC(=O)CNC(=O)c1cccnc1Sc1cc(OC)ccc1OC` stands 1.73%; under `O=C(NCC(O)c1cccc(F)c1)C1CCN(C(=O)C2CCC2)CC1` (stereo not given), 4.43%; under `O=S(=O)(C1CC1)N1CCC2(CCCN(Cc3ccccn3)C2)CC1`, 5.97%. As for `O=C1CN(C(=O)c2cc(Cl)ccc2F)c2ccccc2N1`, the cytotoxicity at 10 µM worked out at 79.6%.

Regarding `Cc1cn(Cc2ccc(F)cc2)nc1N`, the cytotoxicity at 10 µM is -8.99%.

For the origin of these results see ChEMBL document CHEMBL4513216, “Probing the Open Global Health Chemical Diversity Library for Multistage-Active Starting Points for Next-Generation Antimalarials” (ACS Infect Dis, 2020).
